Test results reported in ChEMBL document CHEMBL1153051, “Peperomins as anti-inflammatory agents that inhibit the NF-kappaB signaling pathway” (Bioorg Med Chem Lett, 2009).
Active and inactive are the calls of the source. The calls are words filed in the database; no cut-off is given here.

Tests used:
A549 [1] = experiment: Antiinflammatory activity in human A549 cells assessed as reduction of TNF-alpha-induced cell surface ICAM1 expression upto 100 uM preincubated for 1 hr before TNFalpha challenge measured after 6 hrs by Western blot analysis; format: functional, cell-based
In short: (§1)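 A549 cells pretreated 1 h with peperomins at various concentrations, then TNF-α (2.5 ng/mL) or IL-1 (0.25 ng/mL) added for 6 h with compound still present. Whole-cell lysates were Western blotted for ICAM-1, with β-actin as loading control.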

A549 [2] = experiment: Antiinflammatory activity in human A549 cells assessed as reduction of IL1-induced cell surface ICAM1 expression upto 100 uM preincubated for 1 hr before IL1 challenge measured after 6 hrs by Western blot analysis; format: functional, cell-based; in short: as §1
A549 [3] = experiment: Reduction of IL1-induced COX2 expression in human A549 cells at 100 uM preincubated for 1 hr before IL1 challenge measured after 6 hrs by Western blot analysis; format: functional, cell-based
In short: (§2)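 Cox-2 protein was Western blotted in A549 cells, with β-actin as loading control. Cells were pretreated 1 h with compound at various concentrations, then exposed 6 h to TNF-α (2.5 ng/mL) or IL-1 (0.25 ng/mL) in its continued presence.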

A549 [4] = experiment: Antiinflammatory activity in human A549 cells assessed as reduction of TNF-alpha-induced increase in cell surface ICAM1 expression upto 100 uM preincubated for 1 hr before TNFalpha challenge measured after 6 hrs by ELISA; format: functional, cell-based
In short: (§3)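 Cell ELISA of surface ICAM-1 on A549 cells. Cells were pretreated 1 h across a concentration series, then stimulated 6 h with TNF-α (2.5 ng/mL) or IL-1 (0.25 ng/mL) with compound present. Values are means ± SD of triplicate cultures.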

A549 [5] = experiment: Antiinflammatory activity in human A549 cells assessed as reduction of IL1-induced increase in cell surface ICAM1 expression upto 100 uM preincubated for 1 hr before IL1 challenge measured after 6 hrs by ELISA; format: functional, cell-based; in short: as §3
A549 [6] = experiment: Antiinflammatory activity in human A549 cells assessed as reduction of IL1-induced increase in cell surface ICAM1 expression preincubated for 1 hr before IL1 challenge measured after 6 hrs by ELISA; format: functional, cell-based; in short: as §3
MCF7 [7] = experiment: Antiinflammatory activity in human MCF7 cells assessed as inhibition of TNF-alpha-induced cell surface ICAM1 expression upto 100 uM preincubated for 1 hr before TNFalpha challenge measured after 6 hrs by ELISA; format: functional, cell-based
MCF7 [8] = experiment: Antiinflammatory activity in human MCF7 cells assessed as inhibition of IL1-induced cell surface ICAM1 expression upto 100 uM preincubated for 1 hr before IL1 challenge measured after 6 hrs by ELISA; format: functional, cell-based
MCF7 [9] = experiment: Cytotoxicity against human MCF7 cells upto 100 uM after 6 hrs by MTT assay; format: cell-based; details: mcf7, 6 h
A549 [10] = experiment: Cytotoxicity against human A549 cells upto 100 uM after 6 hrs by MTT assay; format: cell-based; details: a549, 6 h
In short: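 A549 viability by MTT after 6 h exposure to a range of compound concentrations, no cytokine. Viability given as %, means ± SD of triplicate cultures.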

A549 [11] = experiment: Antiinflammatory activity in human A549 cells assessed as substantial decrease in TNF-alpha-induced cell surface ICAM1 expression at > 10 uM preincubated for 1 hr before TNFalpha challenge measured after 6 hrs by Western blot analysis; format: functional, cell-based; in short: as §1
A549 [12] = experiment: Antiinflammatory activity in human A549 cells assessed as substantial decrease in IL1-induced cell surface ICAM1 expression at > 10 uM preincubated for 1 hr before IL1 challenge measured after 6 hrs by Western blot analysis; format: functional, cell-based; in short: as §1
A549 [13] = experiment: Antiinflammatory activity in human A549 cells assessed as complete decrease in TNF-alpha-induced cell surface ICAM1 expression at 100 uM preincubated for 1 hr before TNFalpha challenge measured after 6 hrs by Western blot analysis; format: functional, cell-based; in short: as §1
A549 [14] = experiment: Antiinflammatory activity in human A549 cells assessed as complete decrease in IL1-induced cell surface ICAM1 expression at 100 uM preincubated for 1 hr before IL1 challenge measured after 6 hrs by Western blot analysis; format: functional, cell-based; in short: as §1
A549 [15] = experiment: Reduction of TNF-alpha-induced COX2 expression in human A549 cells at 100 uM preincubated for 1 hr before TNFalpha challenge measured after 6 hrs by Western blot analysis; format: functional, cell-based; in short: as §2
[16] = target: T1, NF-kappa-B inhibitor alpha (Homo sapiens) (UniProt P25963); experiment: Inhibition of IL1-stimulated IkappaBalpha degradation in human A549 cells at 0.1 to 100 uM preincubated for 1 hr before IL1 challenge measured after 10 mins by Western blot analysis; format: cell-based
T1 sequence (whole entry): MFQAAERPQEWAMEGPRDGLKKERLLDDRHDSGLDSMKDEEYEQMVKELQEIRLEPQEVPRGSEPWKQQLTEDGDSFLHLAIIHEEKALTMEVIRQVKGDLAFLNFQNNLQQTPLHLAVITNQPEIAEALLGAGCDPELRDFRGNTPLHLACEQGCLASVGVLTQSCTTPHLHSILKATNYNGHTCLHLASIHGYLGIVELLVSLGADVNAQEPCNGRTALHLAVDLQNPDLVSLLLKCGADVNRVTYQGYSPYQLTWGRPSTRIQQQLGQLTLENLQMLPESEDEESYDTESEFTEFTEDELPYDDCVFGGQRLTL

A549 [17] = experiment: Inhibition of TNF-alpha-induced IKKalpha expression in human A549 cells at 100 uM preincubated for 1 hr before TNFalpha challenge measured after 5 to 30 mins by Western blot analysis; format: functional, cell-based
A549 [18] = experiment: Inhibition of IL1-induced IKKalpha expression in human A549 cells at 100 uM preincubated for 1 hr before IL1 challenge measured after 5 to 30 mins by Western blot analysis; format: functional, cell-based
A549 [19] = experiment: Inhibition of TNF-alpha-induced IKK-beta expression in human A549 cells at 100 uM preincubated for 1 hr before TNFalpha challenge measured after 5 to 30 mins by Western blot analysis; format: functional, cell-based
A549 [20] = experiment: Inhibition of IL1-induced IKK-beta expression in human A549 cells at 100 uM preincubated for 1 hr before IL1 challenge measured after 5 to 30 mins by Western blot analysis; format: functional, cell-based
[21] = target: T2, Inhibitor of nuclear factor kappa-B kinase subunit alpha (Homo sapiens) (UniProt O15111); experiment: Inhibition of N-terminal GST-fused human IkappaBalpha (1 to 54) expressed in Escherichia coli BL21
T2 sequence (whole entry): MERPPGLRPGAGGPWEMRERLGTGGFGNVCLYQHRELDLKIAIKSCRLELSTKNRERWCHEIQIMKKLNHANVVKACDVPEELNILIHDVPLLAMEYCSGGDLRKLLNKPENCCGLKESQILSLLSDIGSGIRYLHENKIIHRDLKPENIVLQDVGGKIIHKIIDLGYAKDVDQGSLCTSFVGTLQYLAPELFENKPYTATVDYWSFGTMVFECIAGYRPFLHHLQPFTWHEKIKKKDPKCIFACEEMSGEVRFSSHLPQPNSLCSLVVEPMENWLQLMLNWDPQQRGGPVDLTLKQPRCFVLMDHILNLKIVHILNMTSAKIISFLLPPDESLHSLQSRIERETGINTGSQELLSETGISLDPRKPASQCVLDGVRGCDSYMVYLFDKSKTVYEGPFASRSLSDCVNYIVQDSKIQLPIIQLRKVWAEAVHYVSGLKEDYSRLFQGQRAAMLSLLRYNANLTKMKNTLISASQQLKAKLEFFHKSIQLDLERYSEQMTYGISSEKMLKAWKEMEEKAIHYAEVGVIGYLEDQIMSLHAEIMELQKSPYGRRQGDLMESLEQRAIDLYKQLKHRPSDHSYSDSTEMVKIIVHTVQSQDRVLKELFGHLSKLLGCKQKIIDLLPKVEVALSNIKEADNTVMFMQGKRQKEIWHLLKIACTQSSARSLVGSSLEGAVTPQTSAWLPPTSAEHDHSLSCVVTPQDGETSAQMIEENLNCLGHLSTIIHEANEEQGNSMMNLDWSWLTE
In short: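 IKK complex was immunoprecipitated with anti-IKKα from A549 cells. Cells were pretreated 1 h with compound, then given TNF-α (2.5 ng/mL) for 15 min. Precipitates phosphorylated GST-IκBα(1–54) with or without ATP (10 µM). Phospho-substrate was detected by Western blot with anti-phospho-IκB antibody, with bands quantified relative to IKKα.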

[22] = target: T3, Inhibitor of nuclear factor kappa-B kinase subunit beta (Homo sapiens) (UniProt O14920); experiment: Inhibition of human FLAG-tagged IKK-beta expressed in HEK293 cells at 0.1 to 100 uM by Western blot analysis in presence of ATP; format: cell-based
T3 sequence (whole entry): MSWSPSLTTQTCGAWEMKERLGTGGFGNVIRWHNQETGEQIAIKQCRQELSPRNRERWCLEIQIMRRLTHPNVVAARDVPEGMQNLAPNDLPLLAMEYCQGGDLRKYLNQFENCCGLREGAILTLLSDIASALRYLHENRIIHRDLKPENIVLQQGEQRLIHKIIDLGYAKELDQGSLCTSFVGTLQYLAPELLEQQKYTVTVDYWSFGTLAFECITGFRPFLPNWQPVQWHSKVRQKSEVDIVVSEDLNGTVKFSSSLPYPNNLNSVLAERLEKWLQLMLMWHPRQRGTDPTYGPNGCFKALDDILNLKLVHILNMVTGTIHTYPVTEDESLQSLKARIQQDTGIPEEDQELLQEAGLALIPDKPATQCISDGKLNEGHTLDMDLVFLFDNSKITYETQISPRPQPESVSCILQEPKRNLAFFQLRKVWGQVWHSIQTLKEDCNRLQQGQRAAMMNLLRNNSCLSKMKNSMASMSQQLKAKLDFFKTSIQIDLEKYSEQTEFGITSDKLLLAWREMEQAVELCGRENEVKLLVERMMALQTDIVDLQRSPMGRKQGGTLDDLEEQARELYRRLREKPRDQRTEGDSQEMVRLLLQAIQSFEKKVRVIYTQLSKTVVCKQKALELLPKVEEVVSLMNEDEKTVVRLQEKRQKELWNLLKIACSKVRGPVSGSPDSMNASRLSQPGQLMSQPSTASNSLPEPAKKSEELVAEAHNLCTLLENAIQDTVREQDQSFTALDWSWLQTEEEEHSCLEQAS
In short: (§4)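 FLAG-IKKβ was transiently overexpressed in HEK293 cells for 24 h, then immunoprecipitated with anti-FLAG antibody. Precipitates were incubated with or without compound before the kinase reaction, and the phosphorylated product was read out by Western blot.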

A549 [23] = experiment: Selectivity for inhibition of TNF-alpha-induced cell surface ICAM1 expression over inhibition of TNF-alpha-induced COX2 expression in human A549 cells; format: functional
A549 [24] = experiment: Selectivity for inhibition of IL1-induced cell surface ICAM1 expression over inhibition of IL1-induced COX2 expression in human A549 cells; format: functional
A549 [25] = experiment: Antiinflammatory activity in human A549 cells assessed as reduction of TNF-alpha-induced increase in cell surface ICAM1 expression preincubated for 1 hr before TNFalpha challenge measured after 6 hrs by ELISA; format: functional, cell-based; in short: as §3
[26] = target: T1, NF-kappa-B inhibitor alpha (Homo sapiens); experiment: Inhibition of TNF-alpha-stimulated IkappaBalpha degradation in human A549 cells at 0.1 to 100 uM preincubated for 1 hr before TNFalpha challenge measured after 15 mins by Western blot analysis
[27] = target: T3, Inhibitor of nuclear factor kappa-B kinase subunit beta (Homo sapiens); experiment: Inhibition of human FLAG-tagged IKK-beta expressed in HEK293 cells at 50 uM by Western blot analysis in presence of ATP; format: cell-based; in short: as §4

Compound	Activity (A549 [1])	Activity (A549 [2])	Activity (A549 [3])	Activity (A549 [4])	Activity (A549 [5])	Activity (A549 [6])	Activity (MCF7 [7])	Activity (MCF7 [9])	Activity (A549 [10])	Activity (A549 [11])	Activity (A549 [12])	Activity (A549 [13])	Activity (A549 [14])	Activity (A549 [15])	inhibition [21]	inhibition [22]	Activity (A549 [25])	also measured
COc1cc(C(c2cc(OC)c3c(c2)OCO3)[C@@H]2COC(=O)[C@H]2C)cc2c1OCO2	inactive	inactive	inactive	inactive	inactive													
C=C1C(=O)OC[C@H]1C(c1cc(OC)c2c(c1)OCO2)c1cc(OC)c2c(c1)OCO2 [PEPEROMIN E]						Dose-dependent effect	Active	Non-toxic	Toxic	Active	Active	Active	Active	Active	Active	inactive	Dose-dependent effect	Activity (MCF7 [8]): Active; inhibition [16]: Active; inhibition (A549 [17]): inactive; inhibition (A549 [18]): inactive; Activity (A549 [19]): inactive; inhibition (A549 [20]): inactive; fold change (FC) (A549 [23]): 10; fold change (FC) (A549 [24]): 10; inhibition [26]: Active
COc1cc([C@@H](c2cc(OC)c3c(c2)OCO3)[C@@H]2COC(=O)[C@H]2C)cc(OC)c1OC	inactive	inactive	inactive	inactive	inactive													
CCCCC/C=C/C=C1/C(=O)C=C[C@@H]1C/C=C\CCCC(=O)O																		inhibition [27]: Active
C=C1C(=O)OC[C@H]1[C@@H](c1cc(OC)c(OC)c(OC)c1)c1cc(OC)c2c(c1)OCO2 [2,6-DIDEHYDROPEPEROMIN B]						Dose-dependent effect	Active	Non-toxic	Toxic	Active	Active	Active	Active	Active	Active	inactive	Dose-dependent effect	inhibition (MCF7 [8]): Active
